Experimental findings from ChEMBL document CHEMBL3992529, “Total Syntheses and Biological Activities of Vinylamycin Analogues” (J Med Chem, 2017) are described below.

The structures appear in SMILES notation. Values after ≈ are worked out from the molar mass of the structure shown. Counter-ions that a name gives are not always drawn. Some results are limits rather than exact numbers.

For series [1], the system named is K562. The series can be described thus: Cytotoxicity against human K562 cells measured after 72 hrs by MTT assay. The class given is functional, cell-based. The conditions noted are these: K562, 72 h.
The nature of series [2]: Stability of the compound at -20 degreeC incubated for one month. Type of series: physicochemical. The conditions noted are these: 730.5 h.
The subject of series [3] is MCF7. The series can be described thus: Cytotoxicity against human MCF7 cells incubated for 72 hrs under normoxic condition by MTT assay. The class given is functional, cell-based. As to conditions: MCF7, 72 h. The essentials:
(§1)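 MCF-7 cells seeded at 2 × 10^4 cells/100 µL in duplicate and preincubated 24 h. Serial dilutions added, then 72 h at 20% O2 (normoxia) or 1% O2 (hypoxia, modular chamber). Viability by MTT under normoxia. Values are mean ± SD of three independent experiments.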

For series [4], the system named is MCF7. Nature of the series: Cytotoxicity against human MCF7 cells incubated for 72 hrs under hypoxic condition by MTT assay. As to conditions: MCF7, 72 h. The class given is functional, cell-based. The method, boiled down:
as §1

Series [5] deals with MCF7. The series can be described thus: Selectivity index, ratio of IC50 for human MCF7 cells under hypoxic condition to IC50 for human MCF7 cells under normoxic condition. Type of series: functional. The essentials: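 Index computed as IC50(hypoxia)/IC50(normoxia) in MCF-7 cells, each from a 72 h MTT assay at 1% or 20% O2.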
The next series relates to Staphylococcus aureus. Nature of the series: Antibacterial activity against Staphylococcus aureus measured after 24 hrs by turbidimetric based microdilution method. Type of series: functional. The method, boiled down:
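S. aureus grown 18 h at 37 °C in MH broth, diluted 50-fold and regrown to OD600 0.8–1.0, then diluted ten-fold serially to about 1 × 10^4 CFU/mL. Compounds two-fold serially diluted, 64 to 0.0625 µg/mL. MIC read by visual turbidity after 24 h at 37 °C.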

The test system of series [6] is K562. The series can be described thus: Potency index, ratio of vinylamycin IC50 to compound IC50 for human K562 cells. The class given is functional.
Series [7] is described as follows: Half life in Sprague-Dawley rat plasma at 1 mg/ml by HPLC analysis. The class given is ADME, cell-free. The essentials: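 SD rat plasma diluted to 50% in water, prewarmed to 37 °C. 40 µL of a 1 mg/mL ACN stock added per 1 mL plasma. Samples taken at 0–1440 min, proteins precipitated with ACN containing internal standard, centrifuged. Supernatant quantified by C18 HPLC using the internal standard method.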

Consider `C=C1/C=C/C(=O)N[C@H](C)C(=O)N[C@@H](C(C)C)C(=O)O[C@@H]([C@H](C)CCCCCC)[C@H](CCOC(=O)C23CC4CC(CC(C4)C2)C3)C(=O)N1`, for which the IC50 with K562 [1] came to 7.72 µM. The Stability entry in series [2] was “Stable”.
In turn, `C=C1/C=C/C(=O)N[C@H](C)C(=O)N[C@@H](C(C)C)C(=O)O[C@@H]([C@H](C)CCCCCC)[C@H](CCOC(=O)CCCCCCCCCCCCCCCCC)C(=O)N1` yielded an IC50 in the series on K562 [1] greater than 50 µM. Besides, the Stability entry in series [2] is reported as “Stable”.
In the same order, the values of `C=C1/C=C/C(=O)N[C@H](C)C(=O)N[C@@H](C(C)C)C(=O)O[C@@H]([C@H](C)CCCCCC)[C@H](CCOC(=O)CP(=O)(OCC)OCC)C(=O)N1` are 7.9 µM and “Stable”.
Take `C=C1/C=C/C(=O)N[C@@H](C)C(=O)N[C@H](C(C)C)C(=O)O[C@@H]([C@H](C)CCCCCC)[C@H](CCO[Si](c2ccccc2)(c2ccccc2)C(C)(C)C)C(=O)N1`: the IC50 is 0.88 µM with K562 [1], 3.75 µM with MCF7 [3] and 2.93 µM in the series on MCF7 [4]. Also, the Stability result in series [2] is given as “Stable”. The “Ratio IC50” value in the series on MCF7 [5] stood at 0.78.
On to `C=C1/C=C/C(=O)N[C@H](C)C(=O)N[C@@H](C(C)C)C(=O)O[C@@H]([C@H](C)CCCCCC)[C@H](CCOC(=O)[C@H](Cc2ccccc2)NC(=O)OC(C)(C)C)C(=O)N1`, for which the IC50 with K562 [1] was 5.95 µM. The Stability entry in series [2] is given as “Stable”.
The matching figures for `C#CCCCCCCCCC(=O)OCC[C@@H]1C(=O)N[C@@H](CO)/C=C/C(=O)N[C@H](C)C(=O)N[C@@H](C(C)C)C(=O)O[C@H]1[C@H](C)CCCCCC`: 17.9 µM and “Stable”.
`O=C(O)c1cn(C2CC2)c2cc(N3CCNCC3)c(F)cc2c1=O` [CIPROFLOXACIN] registered an MIC against Staphylococcus aureus of 0.5 µg/mL (≈ 1.51 µM).
With `C#CCCCC(=O)OCC[C@@H]1C(=O)NC(=C)/C=C/C(=O)N[C@H](C)C(=O)N[C@@H](C(C)C)C(=O)O[C@H]1[C@H](C)CCCCCC`, the IC50 in the series with K562 [1] came to 8 µM. Further, in series [2], the Stability entry is “Stable”.
The matching figures for `CCCCCC[C@@H](C)[C@@H]1OC(=O)[C@H](C(C)C)NC(=O)[C@@H](C)NC(=O)/C=C/[C@H](CO)NC(=O)[C@H]1CCOCc1ccccc1`: 33.6 µM and “Stable”.
Turning to `Nc1ccn([C@@H]2O[C@H](CO)[C@@H](O)C2(F)F)c(=O)n1` [GEMCITABINE], the IC50 with MCF7 [3] came to 0.57 µM; in the series on MCF7 [4], 8.9 µM. Besides, the “Ratio IC50” value in the series on MCF7 [5] came out at 15.6.
In the case of `C=C1/C=C/C(=O)NCC(=O)N[C@@H](C(C)C)C(=O)O[C@@H]([C@H](C)CCCCCC)[C@H](CCO[Si](c2ccccc2)(c2ccccc2)C(C)(C)C)C(=O)N1`, the results for the IC50 with K562 [1], in the series on MCF7 [3] and with MCF7 [4] were 2.31 µM, 3.49 µM and 4.69 µM, respectively. For the same compound, the “Ratio IC50” value in the series on K562 [6] is 2; in the series with MCF7 [5] it was 1.34. In addition, the Stability result in series [2] is given as “Stable”.
With `C=C1/C=C/C(=O)N[C@@H](C)C(=O)N[C@H](C(C)C)C(=O)O[C@H]([C@H](C)CCCCCC)[C@@H](CCO[Si](c2ccccc2)(c2ccccc2)C(C)(C)C)C(=O)N1`, the IC50 was found to be 1.78 µM in the series on K562 [1], 2.98 µM in the series on MCF7 [3] and 2.69 µM in the series with MCF7 [4]. In addition, the “Ratio IC50” value was 3 with K562 [6] and 0.9 with MCF7 [5]. Besides, the Stability result in series [2] was “Stable”.
Take `C=C1/C=C/C(=O)N[C@@H](C)C(=O)N[C@H](C(C)C)C(=O)O[C@H]([C@@H](C)CCC)[C@@H](CCO)C(=O)N1`: the results for the IC50 in the series with K562 [1], in the series with MCF7 [3] and in the series with MCF7 [4] were greater than 50 µM, greater than 20 µM and greater than 20 µM, respectively.
In the series on K562 [1], `C=C1/C=C/C(=O)N[C@@H](C)C(=O)N[C@H](C(C)C)C(=O)OC([C@@H](C)CCC)[C@@H](CCOCc2ccc(OC)cc2)C(=O)N1` (single isomer, unassigned) yielded a 50% inhibitory concentration (IC50) of 13.7 µM. Moreover, the Stability entry in series [2] is on record as “Stable”.
On to `C=C1/C=C/C(=O)N(C)CC(=O)N[C@@H](C(C)C)C(=O)O[C@@H]([C@H](C)CCCCCC)[C@H](CCO[Si](c2ccccc2)(c2ccccc2)C(C)(C)C)C(=O)N1`, for which the midpoint of inhibition in the series on K562 [1], the IC50, lay at 0.4 µM. In the series on Staphylococcus aureus, the MIC was greater than 64 µg/mL. The compound also gave a half-life at 1 mg/ml in series [7] of 20.1 h. Further, in series [2], the Stability entry is “Stable”.
For the compound `C=C1/C=C/C(=O)N[C@@H](C)C(=O)N[C@H](C(C)C)C(=O)O[C@H]([C@@H](C)CCCCCC)[C@@H](CCO[Si](c2ccccc2)(c2ccccc2)C(C)(C)C)C(=O)N1`, the half-inhibitory concentration (IC50) in the series on K562 [1] turned out to be 1.27 µM; with MCF7 [3], 5.11 µM; in the series with MCF7 [4], 7.02 µM. Also, the “Ratio IC50” value with K562 [6] was found to be 4; in the series on MCF7 [5] it was 1.37. The Stability result in series [2] is on record as “Stable”.
`C=C1/C=C/C(=O)N[C@H](C)C(=O)N[C@@H](C(C)C)C(=O)O[C@@H]([C@H](C)CCCCCC)[C@H](CCOC(=O)OC(C)(C)C)C(=O)N1` registered a half-maximal inhibitory concentration (IC50) in the series with K562 [1] of 5.43 µM. Besides, the Stability result in series [2] was “Stable”.
Regarding `C=C1/C=C/C(=O)N(C)CC(=O)N[C@@H]([C@H](O)C(N)=O)C(=O)O[C@@H]([C@H](C)CCCCCCCCCCCC(C)C)[C@H](C)C(=O)N1`, the IC50 in the series with MCF7 [3] amounted to 0.3 µM; with MCF7 [4], 0.08 µM. In the series on MCF7 [5], the “Ratio IC50” value is on record as 0.27.
Turning to `C=C1/C=C/C(=O)NC(C)C(=O)NC(C(C)C)C(=O)O[C@@H]([C@H](C)CCCCCC)[C@H](CCOCc2ccccc2)C(=O)N1` (single isomer, unassigned), in the series on K562 [1], the IC50 was 3.06 µM. Further, in series [2], the Stability result is reported as “Stable”.
Regarding `CCCCCC[C@@H](C)[C@@H]1OC(=O)[C@H](C(C)C)NC(=O)[C@@H](C)NC(=O)/C=C/[C@H](CO)NC(=O)[C@H]1CCOCc1ccc(OC)cc1`, the IC50 in the series with K562 [1] is 21.4 µM. The Stability entry in series [2] is “Stable”.
Regarding `C=C1/C=C/C(=O)N[C@@H](C)C(=O)N[C@H](C(C)C)C(=O)O[C@@H]([C@H](C)CCCCCC)[C@H](CCOCc2ccc(OC)cc2)C(=O)N1`, the figures for the 50% inhibitory concentration (IC50) with K562 [1], in the series with MCF7 [3] and in the series with MCF7 [4] were 4.6 µM, 10.1 µM and 7.98 µM, respectively. Also, the Stability entry in series [2] is recorded as “Stable”. Further, in the series on MCF7 [5], the “Ratio IC50” value came to 0.79.
Take `Cc1ccc(NC(=O)c2ccc(CN3CCN(C)CC3)cc2)cc1Nc1nccc(-c2cccnc2)n1` [IMATINIB MESYLATE]: the IC50 with K562 [1] was found to be 0.31 µM.
In turn, `C=C1/C=C/C(=O)N[C@H](C)C(=O)N[C@@H](C(C)C)C(=O)O[C@@H]([C@H](C)CCCCCC)[C@H](CCOC(=O)CC(c2ccccc2)(c2ccccc2)c2ccccc2)C(=O)N1` had an IC50 in the series with K562 [1] of 3.79 µM. Also, in series [2], the Stability result was “Stable”.
In the case of `C=C1/C=C/C(=O)N(C)CC(=O)N[C@@H]([C@H](O)C(=O)OC)C(=O)O[C@@H]([C@H](C)CCCCCCCCCCCC(C)C)[C@H](C)C(=O)N1`, the IC50 was determined as 0.32 µM in the series on MCF7 [3] and 0.12 µM in the series with MCF7 [4]. Moreover, the “Ratio IC50” value in the series on MCF7 [5] is reported as 0.38.
In the series on K562 [1], `C=C1/C=C/C(=O)N[C@H](C)C(=O)N[C@@H](C(C)C)C(=O)O[C@@H]([C@H](C)CCCCCC)[C@H](CCOCc2ccc(OC)cc2)C(=O)N1` gave an IC50 of 2.49 µM. Besides, in series [2], the Stability result is listed as “Stable”.
